From PubChem
This excerpt belongs to a sample that is enriched for hits.
Yeast life ext: compounds extending yeast replicative lifespan, primary screen, S. cerevisiae, OD615. S. cerevisiae growth with nicotinamide; deaD strain in restrictive glucose medium. inhibition of the nicotinamide effect, % at 10 µM. actives 0.68% (n = 130,000). AID 775, 2007;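 active = inhibition above a set limit, placed 3 SD over the median of all compounds, cut at about 26% in these data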;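 note: 0% = nicotinamide-treated wells and 100% = cells grown without nicotinamide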
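System: DeaD-strain S. cerevisiae / Buffer or medium: CSMM-D, restrictive glucose (dextrose) synthetic minimal medium / Probe or stimulus: nicotinamide, 1.5 mM, co-present with compound / Compound: one concentration, 10 µM, DMSO 0.25% / Incubation: 48 h compound exposure at 30 °C, humidified / Technique: optical density (absorbance) at 615 nm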
PostGolgi yeast: phenotypic screen on post-Golgi transport, primary screen. post-Golgi transport phenotypic cell assay. inhibition, % at 10 µM. actives 0.9% (n = 98,000). AID 739, 2007;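 note: yeast cells grown in 1536-well plates; yeast grown about 18 h at 30C before absorbance read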
PostGolgi ctrl: growth inhibition of yeast control strain, primary screen, counter-screen for post-Golgi transport modulator project; efflux-deficient yeast background strain, growth absorbance A615, 16 h; inhibition, % at 10 µM; actives 5% (n = 98,000); AID 738, 2007
Yeast growth inh: growth inhibitors of yeast BB579 in restrictive medium, primary screen, yeast lifespan-shortening project, S. cerevisiae | OD615, 48 h | inhibition, % at 10 µM | actives 0.51% (n = 140,000) | AID 804, 2007;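 active = inhibition above a set limit, 3 SD over the mean compound inhibition, cut at about 44% in these data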
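System: Saccharomyces cerevisiae DeaD strain BB579, replicative lifespan model yeast | Buffer or medium: Restrictive glucose-based CSMM-D medium | Times: 4 h preincubation and 48 h exposure at 30 °C | Detection: OD615 turbidity measurement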
An asterisk follows results filed as active; / = not tested or not shown. Cut-off read from the data, not from the text of the source, unless noted: active = inhibition above about 30%; inactive = the rest.

SMILES	Yeast life ext	PostGolgi yeast	PostGolgi ctrl	Yeast growth inh
COc1ccc(NC(=O)CN(C)S(=O)(=O)c2ccc3c(c2)CCC(=O)N3)c(OC)c1	-6.1	-11.6	-4.3	-2.1
Cc1oc2c(CN(C)C)c(O)ccc2c(=O)c1-c1ccc2ccccc2n1	-26.8	-6.1	35.4*	-56.3
Cc1n[nH]c(=O)n1-c1cccc(C(F)(F)F)c1	74.8*	-14.9	4.8	-10.5
CC(=O)c1cccc(NC(=O)COc2ccc(S(=O)(=O)N3CCCCC3)cc2)c1	-5.9	21.1	8.0	-26.0
O=C(N/N=C/c1ccc(Sc2nc3ccccc3[nH]2)o1)c1ccncc1	7.4	/	/	-20.1
O=c1[nH]c2ccccc2nc1C(Cl)c1ccccc1 (configuration not stated)	37.4*	-2.6	3.7	-42.1
O=C(C1CCN(S(=O)(=O)N2CCOCC2)CC1)N1CCN(c2ccccc2)CC1	-18.7	-4.7	-1.6	5.0
COc1ccc(OC)c(-c2cc(C(=O)N3CCc4ccccc4C3)no2)c1	44.4*	-0.6	40.8*	-48.9
Brc1ccc(OCc2ccccc2)c(CNCc2ccncc2)c1	6.3	101.3*	94.9*	-39.2
CCOc1cc(/C=C\[N+](=O)[O-])ccc1OCC(=O)Nc1ccccc1C	92.0*	39.3*	6.9	-41.6
CCc1ccc(NC(=O)c2ccc3nc(N)sc3c2)cc1	-13.2	14.7	1.0	3.3
Cc1cc(C)nc(-n2cc(C(=O)c3cc(F)ccc3O)cn2)n1	30.4*	/	/	-27.8
O=C(CSc1ncnc2nc[nH]c12)N1CCOCC1	-4.2	8.2	14.9	30.1
Cc1ccc(S(=O)(=O)Nc2cc(-c3nn(C)c(=O)c4ccccc34)ccc2N2CCOCC2)cc1	-7.8	4.2	16.2	-13.1
COc1ccccc1N1CCN(S(=O)(=O)c2cnc[nH]2)CC1	-8.1	-2.7	2.5	-45.1
COC(=O)C1=C(C)N=C2SC(C)C(=O)N2C1c1ccc(C(=O)OC)cc1 (configuration not stated)	-15.0	-1.9	35.8*	-25.2
C/C(=C1/SC(N2CCCC2)=NC1=O)c1ccc(Br)cc1	-32.7	-0.9	32.6*	-14.0
COc1ccc2cc(CN(Cc3ccco3)Cc3nnnn3C3CCCCC3)c(=O)[nH]c2c1	-12.4	-5.3	9.0	-60.4
O=C(/C=C/c1ccc(Cl)cc1)Nc1ccccc1N1CCOCC1	-5.1	/	/	-15.4
Cc1ccc(OCC(=O)N/N=C/C=C/c2ccco2)cc1C	-2.7	/	/	-35.6
CCOC(=O)C(C)c1nc2ccccc2[nH]c1=O (configuration not stated)	-13.8	5.6	14.8	-58.0
O=C1/C(=N/n2cnnc2)c2ccccc2N1Cc1ccccc1	38.9*	-2.1	4.4	-42.2
CCCCCc1nc2c(C#N)c(-c3ccc(Cl)cc3)ccn2n1	-1.3	-1.8	33.7*	-14.1
O=C(COc1ccc(Cl)cc1)Nc1ccc(N2CCN(C(=O)c3ccco3)CC2)cc1	-12.3	88.2*	13.2	-43.2
CCOC(=O)C1CCN(c2nc(C)nc3c2oc2ccccc23)CC1	-9.1	19.8	36.4*	-48.5
SMILES	Yeast life ext	PostGolgi yeast	PostGolgi ctrl	Yeast growth inh
CNc1nc(Sc2ccc(C)cc2)cc(C(F)(F)F)n1	-23.4	7.4	1.4	-6.0
O=c1c2c(nc3n1CCCCC3)-c1ccccc1CC21CCCC1	-0.5	4.8	46.2*	-29.7
Cc1cc(Cl)cc(Cl)c1OCCOc1cccc2cccnc12	-3.1	-9.5	31.9*	-38.6
Cc1csc(-c2cnn(-c3ccccc3)c2NC(=O)c2ccc(C(F)(F)F)cc2)n1	-4.2	17.5	44.4*	-72.0
O=c1o[nH]c(-c2ccccc2)c1C1=NCCCCC1	-0.6	3.2	10.8	-24.8
C=CCSc1nc2ccccc2n1Cc1nnc(-c2cccs2)o1	-2.2	1.4	7.6	-46.7
Cc1nn2c(=O)cc(CSc3nc4ccccc4[nH]3)nc2s1	0.6	-1.1	5.1	-24.9
COc1ccc(-n2nnnc2SCc2nc3ccccc3s2)cc1	0.5	-4.9	15.6	-5.2
O=C1ON=C(c2ccccc2)/C1=C/c1ccc(OS(=O)(=O)c2ccccc2)cc1	11.2	/	/	58.5*
CC(/C=C1\SC(=O)N(CCCC(=O)O)C1=O)=C\c1ccccc1	29.2*	/	/	-17.6
O=C(Cc1cccs1)N1CCN(c2nc(-c3ccc(Cl)cc3)cs2)CC1	2.5	0.8	50.6*	-66.1
Cc1cc(O)c(/C=N/Nc2ccc(Cl)cc2)c(=O)o1	-28.1	66.1*	8.4	96.7*
O=C(c1ccc(Cl)cc1)c1c[nH]c(C(=O)C(Cl)(Cl)Cl)c1	-22.3	10.2	12.7	83.9*
Cn1nnc(NCc2cc(Br)ccc2OCc2cccs2)n1	-17.0	-2.3	7.0	-35.3
O=C(COc1ccccc1)NNc1c2ccccc2nc2ccccc12	-11.9	-4.3	43.9*	-43.9
O=C(NCc1ccccc1)c1cc2nc(C3CC3)cc(C(F)(F)F)n2n1	-17.2	-12.9	10.4	-47.7
O=C(NCCc1ccc(Cl)cc1)Nc1cccc(Cl)c1	1.3	4.5	34.1*	-75.8
CCOc1ccc(NS(=O)(=O)c2ccc(NC(=O)C3CCCO3)cc2)cc1 (configuration not stated)	-8.3	-3.4	-9.9	-34.0
Cc1nc2c(-c3ccc(F)cc3)c(C)nn2c(C)c1CCC(=O)N1CCN(c2ccc(F)cc2)CC1	-10.7	-12.8	25.7	2.2
CCC(=NCCN1CCNCC1)C1=C(O)CC(C)(C)CC1=O	43.1	-4.9	2.9	-32.7
Cc1cccc2cc(CN(Cc3nnnn3C3CCCCC3)C3CCCC3)c3nnnn3c12	1.7	96.9*	85.8*	-39.6
COc1cccc(NS(=O)(=O)c2nc3nc(C)cc(C)n3n2)c1	-2.6	13.5	-5.2	2.9
CC(C)CNC(=O)c1ccc(COc2ccc(Cl)cc2Cl)o1	-28.5	-9.3	32.3*	6.0
N=c1ccn(Cc2ccc(Cl)cc2Cl)cc1	-9.8	-11.6	-1.3	-2.8
O=C(O)CN=C(NS(=O)(=O)c1ccccc1)c1ccccc1	-3.3	1.4	-0.7	9.6
SMILES	Yeast life ext	PostGolgi yeast	PostGolgi ctrl	Yeast growth inh
COc1ccc(C(=O)N(c2ccc(OC)cc2)S(=O)(=O)c2cccs2)cc1	0.1	/	/	3.0
CC1CCCC(C)N1C(=O)c1cc(F)c(F)cc1Cl (configuration not stated)	-8.3	-6.4	37.0*	-46.3
Cn1c(=O)[nH]c(=O)c2c1nc(Br)n2Cc1ccccc1Cl	-7.9	0.5	5.7	-13.7
CC1=C(C(=O)OC(C)C)C(c2cccc([N+](=O)[O-])c2)n2c(cc(=O)[nH]c2=S)N1 (configuration not stated)	3.0	/	/	-34.6
COc1ccc(C(c2nnnn2Cc2ccc(F)cc2)N2CCN(c3ccccc3)CC2)cc1 (configuration not stated)	-7.8	7.3	36.7*	-18.1
N#C/C(=C/c1ccc(Sc2nc3ccccc3[nH]2)o1)c1ccccc1F	-29.2	40.7*	27.6	-46.8
Cc1cc(C)c(C)c(S(=O)(=O)N2CCC(C(=O)OCC(=O)N3c4ccccc4NC(=O)C3(C)C)CC2)c1C	-0.4	2.7	10.9	-58.3
CNc1nnc(-c2cc3cc(Cl)ccc3oc2=O)s1	-12.1	-3.9	14.2	56.8*
